In the library only some 1.3% were active in any assay of this set; here they are far more common.
MEX-5 binding = MEX-5 zinc finger RNA-binding disruptors – biochemical, C. elegans, fluorescence polarization, MLPCN library, primary screen; activity score (negative = inhibition of binding), % at 10 µM; Zinc finger protein mex-5 (Caenorhabditis elegans), Q9XUB2; 300,000 tested, 0.38% active; MEX-5/FITC-TCR2 RNA binding; stronger effect = lower value;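 active = inhibition past about -25% in most replicates, and total fluorescence under double the plate's negative control median, limit read from the data; inconclusive = replicates evenly split on the limit, or fluorescence at least double controls; inactive = too little inhibition in most replicates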;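 also: 0% = DMSO and -100% = 5 µM competing unlabeled TCR2 RNA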
C-LANA FP = inhibitors of KSHV C-LANA binding to DNA, primary screen, biochemical, fluorescence polarization, FAM-LBS DNA, MBP-C-LANA, single point; Kaposi's sarcoma herpesvirus LANA C-terminal domain (residues 932-1162) DNA binding; inhibition, % at 9 µM; 340,000 tested, 0.078% active; AID 504423, 2011;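 active = highest replicate inhibition at or above 60% at 9 µM, even if other replicates fall short; inactive = all replicates below 60% inhibition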;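 also: 0% = neutral control wells and 100% = 4 µM acridine orange control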
GRK2 inh = compounds blocking aptamer binding on GRK2 – biochemical, human GRK2, bead flow cytometry, HTS, primary screen. Beta-adrenergic receptor kinase 1 (Homo sapiens), P25098. FAM-aptamer displacement from GRK2. inhibition of aptamer binding, % at 10 µM. 330,000 tested, 0.59% active;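 active = inhibition of aptamer binding above 40%, roughly 3 SD of noise, on plates passing a quality check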;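 also: median bead fluorescence of bound FAM aptamer so fluorescent compounds give negative values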
T cell HTS = modulators of CD8 T cell-vesicle binding, primary screen, mouse 2C CD8+ T cells, flow cytometry | 2C CD8+ T cell-vesicle binding; stronger effect = lower value | response (vesicle binding), % at 7 µM | 330,000 tested, 0.068% active;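 active = response, share of CD8 T cells binding vesicles, and their 90th percentile fluorescence all below set limits, cut at about 80% in these data, passing the limit was not always enough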;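 also: values below 100% mean blocked vesicle binding to the CD8+ T cells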
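Material: murine 2C transgenic CD8+ T lymphocytes / Also added: QL9-peptide-loaded Drosophila micro-vesicles bearing Ld, ICAM-1 and B7-1 / Schedule: binding step 1.5 h, 37 °C, antibody labelling 20 min, ice / Signal: flow cytometry, PE anti-B7-1 (FL2) versus Alexa647 anti-CD8 (FL8), PFA-fixed / Evaluation: percent CD8+ FL2 mean versus row control / Benchmarks: naked versus QL9-loaded vesicles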
EBV gp42 inh = Epstein-Barr virus gp42 inhibitors, primary screen, biochemical, uHTS, fluorescence polarization. Glycoprotein 42 (Epstein-Barr virus (strain AG876)), Q1HVG2. Fluorescence polarization binding assay, mP read-out. inhibition, % (tested at 21.74 µM). 220,000 tested, 0.42% active. AID 1085, 2008; in the data active = inhibition above about 50%
Target sequence (Q1HVG2 whole entry, looked up): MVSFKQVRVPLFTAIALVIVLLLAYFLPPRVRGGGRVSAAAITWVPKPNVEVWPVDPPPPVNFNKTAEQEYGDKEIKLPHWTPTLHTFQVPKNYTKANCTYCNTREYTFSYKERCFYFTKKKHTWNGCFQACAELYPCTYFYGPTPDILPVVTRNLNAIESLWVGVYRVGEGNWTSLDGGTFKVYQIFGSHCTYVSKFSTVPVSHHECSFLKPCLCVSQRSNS
Keap1-Nrf2 PPI = Keap1-Nrf2 protein-protein interaction inhibitors, primary screen, biochemical, fluorescence polarization, single point. Kelch-like ECH-associated protein 1 (Homo sapiens), Q14145. 340,000 tested, 0.15% active. inhibition, % at 9.4 µM. AID 504523, 2011. Keap1 Kelch-Nrf2 peptide fluorescence polarization, 1536-well; in the data active = inhibition above about 12%; inconclusive = no clear call, values can overlap the other calls; inactive = below about 7.3%;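 also: human Keap1 Kelch domain with fluorescein labeled Nrf2 9mer peptide probe; 0% = neutral control wells and 100% = peptide positive control; higher means more block of Keap1 binding to Nrf2 peptide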
* hit, by the source's call; i = inactive; ? = inconclusive; / = no result given.

SMILES	MEX-5 binding	C-LANA FP	GRK2 inh	T cell HTS	EBV gp42 inh	Keap1-Nrf2 PPI
CCOC(=O)C(=O)N/N=C/c1ccco1	0.6	-1.4	6.0	551.1	-13.9	-8.3
CSc1nc(=S)n(-c2ccccc2)c(C)c1C(C)=O	1.7	-3.6	2.0	80.5	/	-4.6
Cc1ccc(C(=O)Oc2ccc3ccc(=O)oc3c2)cc1	-0.3	-1.6	0.0	168.5	/	-1.1
COC(=O)[C@H](CCSC)NC(=O)NC1CCN(Cc2ccccc2)CC1	-35.5*	8.8	0.0	611.4	-18.8	0.1
C=CCNC(=S)Nc1sc2c(c1C(N)=O)CCCC2	0.1	/	/	47.1*	-13.3	/
CCCCNC(=O)c1cc2c(=O)n3cccc(C)c3nc2n(Cc2ccncc2)c1=N	-40.8*	3.9	1.0	87.1	8.4	-9.1
COc1ccccc1C(=O)n1nc(-c2ccco2)nc1SC	/	0.0	3.0	28.5*	-4.5	-52.4
Cn1cccc1C(=O)NNC(=O)c1ccccc1Br	-1.5	1.7	4.0	0.0*	/	-4.2
Cc1cc(O)cc2c1C(=O)/C(=C/c1ccco1)O2	-42.2*	17.1	1.0	58.1	/	-8.5
COc1ccc(-c2ncncc2-c2csc(C)n2)c(O)c1OC	-0.5	-0.8	0.0	340.4	-8.5	-2.4
O=C1C2=C(SCCS2)C(=O)N1CCCO	-21.9	0.0	3.0	728.3	117.3*	8.9
Nc1ccc2c(O)cc(S(=O)(=O)O)cc2c1	/	51.2	/	/	/	-0.4
CCn1c(C)cc(C=C2C(=O)c3ccccc3C2=O)c1C	-7.7	13.4	/	/	107.3*	6.8
COc1ccc(C(=O)NNC(=O)C23CC4CC(CC(C4)C2)C3)c(OC)c1	1.5	1.1	0.0	260.7	/	-2.2
CCN1C(=O)/C(=C/c2cnn(CC)c2C)SC1=S	-3.5	2.5	0.0	373.6	-7.6	0.6
CN=c1scc(C)n1/N=C/c1ccc(O)c(O)c1O	-32.1*	-1.5	21.0	i	-12.2	-10.2
c1ccc(CSC2=NNC(c3ccccn3)S2)cc1 (stereo unspecified)	-0.3	1.2	0.0	68.0*	-9.4	-3.7
O=C(N/N=C/c1cccc(F)c1)c1cc(-c2ccco2)nc2ccccc12	-1.3	-3.0	43.0*	394.4	65.7*	-6.4
Cc1cc(NC(=O)COC(=O)CNS(=O)(=O)c2ccc(C)c(C)c2)no1	1.6	-0.4	0.0	805.0	-24.7	-3.6
CC1=C(C#N)C(=O)N(C2CCS(=O)(=O)C2)C(=O)/C1=C\c1ccc(C)o1 (stereo unspecified)	?	/	31.0	301.5	117.9*	/
CCSc1ncc(Cl)c(C(=O)Nc2ccc(S(=O)(=O)Nc3ncccn3)cc2)n1	-0.1	1.2	1.0	293.6	/	3.6
COc1ccc(CCC2CCNCC2)cc1	-1.0	-0.8	0.0	114.4	/	-1.2
C/C(O)=c1/ccc2cccc3nc(C)nc1c23	-41.3*	18.4	4.0	279.6	110.2*	5.9
Cc1ccccc1NC(=O)COc1coc(CN2CCCc3ccccc32)cc1=O	0.4	-3.3	2.0	156.9	/	-2.0
Cc1cc2c(cc1S(=O)(=O)NCCc1ccccc1)NC(=O)CO2	-1.5	-1.5	1.0	20.1*	/	-1.7
COC(=O)C1=C(C)N(Cc2ccccc2)C(=NCc2ccccc2)N[C@H]1c1cccc(F)c1	2.9	0.2	0.0	406.6	/	2.1
Cc1ccc(N2C(=O)[C@@H]3[C@H](C2=O)C2c4ccccc4C=CN2[C@@H]3C(=O)c2ccco2)cc1 (stereo partly specified)	/	3.0	/	/	53.8*	-6.5
CCCn1c(/N=C/c2ccccc2O)nc2ccccc21	3.5	-1.8	0.0	231.2	-10.6	0.1
Cc1onc(-c2ccccc2)c1C(N)=O	0.6	-0.5	2.0	379.4	-23.3	2.9
CC1(C)N=C(SCC(=O)Nc2ccc(Cl)cc2)C(c2ccccc2)=N1	1.0	-0.9	0.0	644.7	-8.0	-3.7
